# Screening results as filed in PubChem.
# A selection: hits, their analogues and other compounds. The true share with any hit is near 2.5%.
# INS promoter inh – inhibitors of insulin promoter-driven GFP, primary screen, imaging, TRM-6 cells (human fetal islet line), eGFP reporter, cell count | reporter expression induced with tamoxifen | inhibition, % at 2 µM | AID 1273, 2008 | 130,000 compounds, 0.9% hits;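 active means inhibition above the mean plus 3 SD, with well images judged a real hit on visual review, cut at about 60% in these data, passing the limit was not always enough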
# NPY2 pot ag – NPY-Y2 potentiators or agonists, primary screen, cell-based; Neuropeptide Y receptor type 2 (Homo sapiens), P49146; cells expressing NPY-Y2, potentiator/agonist read-out; activation, % at 3.6 µM; 220,000 compounds, 0.45% hits; in the data active means activation above about 27%;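 further: cells stimulated with NPY near EC25 plus isoproterenol at EC100; 0% = vehicle plus submaximal agonist and 100% = vehicle plus saturating agonist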
# Target sequence (P49146 whole entry, looked up): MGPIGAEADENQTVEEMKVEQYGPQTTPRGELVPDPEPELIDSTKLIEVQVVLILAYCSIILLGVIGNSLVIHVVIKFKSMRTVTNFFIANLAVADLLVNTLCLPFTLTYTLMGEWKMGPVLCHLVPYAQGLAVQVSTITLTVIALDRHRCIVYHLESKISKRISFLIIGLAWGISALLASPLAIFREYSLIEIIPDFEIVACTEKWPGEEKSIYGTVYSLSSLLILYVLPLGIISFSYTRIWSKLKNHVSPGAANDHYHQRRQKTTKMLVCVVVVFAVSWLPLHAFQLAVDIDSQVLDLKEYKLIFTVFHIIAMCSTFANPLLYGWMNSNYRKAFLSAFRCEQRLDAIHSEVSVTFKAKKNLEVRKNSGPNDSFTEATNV
# NPY Y1 blocker – NPY-Y1 receptor antagonists, primary screen, cell-based; AID 1040, 2008; 200,000 compounds, 1% hits; Neuropeptide Y receptor type 1 (Homo sapiens), P25929; inhibition, % at 3.6 µM; HEK293-CNG Y1 cells, membrane potential fluorescence; NPY at EC95, then isoproterenol;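 active means inhibition above the campaign mean inhibition of all tested compounds plus 3 SD, cut at about 20% in these data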;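 further: 0% = DMSO wells given NPY plus isoproterenol and 100% = isoproterenol alone without NPY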
#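 Benchmarks – high control isoproterenol alone, low control NPY with isoproterenol · Material – HEK293 Y1/CNG channel cell line · Times – dye 3 h, compound 60 min room temperature, stimulation 45 min · Probe or stimulus – NPY (25 nM), isoproterenol (1 µM), Ro 20-1724 (25 µM) · Evaluation – % inhibition of NPY effect · Signal – fluorescence, membrane potential probe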
# NPY1 pot ag – NPY-Y1 receptor potentiators or agonists, primary screen, cell-based. Neuropeptide Y receptor type 1 (Homo sapiens), P25929. NPY-Y1 expressing cells, potentiator/agonist activation. activation, % at 3.6 µM. 220,000 compounds, 0.37% hits; in the data active means activation above about 33%, passing the limit was not always enough;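 further: cells stimulated with NPY at EC10 then isoproterenol at EC100; 0% = low agonist plus stimulus and 100% = saturating agonist plus stimulus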
# Ins promoter up – insulin promoter activators in MIN6 cells, imaging, high-content screening, mouse beta cells. MIN6 insulin promoter-GFP reporter; stronger effect = higher value. z-score at 5 µM. 190,000 compounds, 0.3% hits;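 active means z-score above 3 at 5 µM with at least 500 cells counted in the well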
# NPY-Y2 antag – NPY-Y2 receptor antagonists, primary screen, cell-based; AID 793, 2007; NPY-Y2 expressing cells, antagonist mode; 140,000 compounds, 0.99% hits; inhibition, % at 2.7 µM; in the data active means inhibition above about 17%;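 further: 0% = vehicle with agonist challenge and 100% = reference antagonist with challenge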
# * = called active by the depositor; · = no result shown.
SMILES,INS promoter inh,NPY2 pot ag,NPY Y1 blocker,NPY1 pot ag,Ins promoter up,NPY-Y2 antag
CN(C)/C=C(/C(=O)c1ccccc1Cl)S(=O)(=O)c1ccccc1,-22,-17,39*,-9,·,3
Cc1nn(C)c(C)c1NC(=O)c1cc2nc(-c3ccco3)cc(C(F)(F)F)n2n1,·,9,1,-12,-0.04,·
Cc1ccc(OCC(O)Cn2c(=N)n(CCN3CCCCC3)c3ccccc32)cc1 (configuration not stated),·,-15,62*,-39,-3.7,46*
Cc1ccccc1Nc1c(-c2cccnc2)nc2cccc(C)n12,·,29*,-2,39*,·,·
N#CCSc1nc2c(sc(=S)n2Cc2ccco2)c(=O)n1-c1ccc(F)cc1,-75,-22,24*,-44,-1.9,20*
COc1ccc(-c2cc(-c3ccccc3)c(C#N)c(S(C)=O)n2)cc1 (configuration not stated),·,76*,-18,72*,-3.5,-1
O=C(CSc1cccc2cccnc12)N/N=C/c1ccc(O)cc1,·,4,·,-11,0.57,·
c1coc(Cn2c(-c3ccco3)nc3ccccc32)c1,12,5,-7,-20,-0.24,8
COC(=O)C1=C(N)n2c(s/c(=C\c3cccnc3)c2=O)=C(C(=O)OC)C1c1cccnc1 (configuration not stated),55,8,3,7,3.2*,1
Cc1c(C(=O)NCc2cccnc2)oc2ccc(S(=O)(=O)N3CC(C)CC(C)C3)cc12 (configuration not stated),40,-9,-1,-2,0.54,3
COc1cc2c(cc1OC)-c1cc(N3CCCCCC3)nc(=O)n1CC2,-24,-3,24*,-23,0.08,32*
Cc1ccc(F)cc1CNC(=O)c1cc(COc2ccc3ncccc3c2)on1,·,23,0,4,-0.95,·
CC(=O)c1sc(NC(=O)c2ccc(Cn3cc(Br)cn3)o2)nc1C,-64,48*,-13,46*,-0.5,-6
CC(C)Sc1nc2ccccc2[nH]1,78*,-7,-4,-7,-0.61,·
Nc1cccc(-c2nc3ccccc3[nH]2)c1,75*,-8,8,-8,·,3
O=C(Cn1cncn1)N/N=C/c1cccnc1,·,13,·,19,0.32,·
CCC1CCCCN1S(=O)(=O)c1ccc(C(=O)Nc2nnc(-c3ccccc3Cl)o2)cc1 (configuration not stated),32,17,2,5,-0.87,-3
c1ccc(-c2ccc(-c3nccc4ccccc34)[nH]2)cc1,·,-27,·,-3,4.4*,·
COc1ccc(CCNC(=O)CCCN2C(=O)c3ccccc3C2=O)cc1,·,0,4,-13,1.7,·
CC1=Nc2ccccc2/C1=C/c1sc(=S)n(-c2cccc(C(=O)O)c2)c1O,·,-1,2,8,3.2*,·
Cc1cccc(C)c1Nc1c(-c2ccc(N3CCOCC3)cc2)nc2cnccn12,·,71*,·,84*,-0.89,·
CCOC(=O)CC1C(=O)NCCN1c1nc2c(C)cccn2c(=O)c1/C=C1\SC(=S)N(CC(C)C)C1=O (configuration not stated),·,10,·,32,17*,·
Cc1ccccc1NC(=O)c1cccc(NC(=O)CCC(=O)O)c1,-56,2,1,7,0.37,·
O=C1OC(c2ccccc2)/C(=C(/O)c2ccc(Cl)cc2)C1=O (configuration not stated),75*,2,-4,-29,·,5
Cc1ccnc(NC(=O)COc2ccc3oc4c(c3c2)CCCC4)c1,-17,-7,21*,-31,0.28,11
O=C(CSc1nc2ccccc2c(=O)n1Cc1ccco1)N1CCCC1,·,1,-1,-3,-2.4,·
CC(=O)NCCn1c(SCc2ccccc2F)nc2ccccc2c1=O,·,102*,-6,77*,-0.17,2
O=C(CSc1nc2ccccc2[nH]1)Nc1c(F)c(F)c(F)c(F)c1F,-33,-8,8,-11,1.9,·
Cc1ccc(-c2nnn(CC(=O)N(C)C3CCCCC3)n2)o1,74*,11,3,2,-0.13,·
